Entries after “also recorded” stand apart in the source; their conditions may differ.

What all share (format): cell-based
The target of one assay is GPR55 F6.48A (Homo sapiens, UniProt Q9Y2T6, F239A). Nature of the assay: SRE luciferase assay, F6.48A mutant. The settings on record: F6.48A. The method in brief: (§1)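 HA-tagged human GPR55 (WT or sequence-confirmed site-directed mutant, pcDNA3) co-transfected by lipofection with pGL4.33 luc2P/SRE reporter into HEK293 cells; 60,000 cells/well, switched to 1% FBS/DMEM after 5 h, overnight. Agonist test compounds (10 mM DMSO stocks) added for 5 h in serum-free DMEM, 37°C. Cells lysed 10 min at room temperature, luciferin injected, luminescence read immediately (RLU). EC50 from sigmoidal nonlinear regression.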
Chain of GPR55 F6.48A (Q9Y2T6 whole entry F239A): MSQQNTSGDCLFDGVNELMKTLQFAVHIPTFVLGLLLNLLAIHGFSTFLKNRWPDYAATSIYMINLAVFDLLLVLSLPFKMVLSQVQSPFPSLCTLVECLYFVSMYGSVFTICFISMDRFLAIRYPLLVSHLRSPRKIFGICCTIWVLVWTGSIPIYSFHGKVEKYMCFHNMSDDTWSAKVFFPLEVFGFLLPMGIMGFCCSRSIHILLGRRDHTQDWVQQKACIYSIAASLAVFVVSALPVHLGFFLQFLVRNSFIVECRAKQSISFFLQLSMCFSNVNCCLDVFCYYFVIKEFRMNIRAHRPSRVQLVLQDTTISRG

In another assay the target is GPR55 F6.55A (Homo sapiens, UniProt Q9Y2T6, F246A). As to the kind of experiment: SRE luciferase assay, F6.55A mutant. The settings on record: F6.55A. The method in brief: as §1
Chain of GPR55 F6.55A (Q9Y2T6 whole entry F246A): as the sequence (Q9Y2T6 whole entry F239A) above, with A239F, F246A counted along it
In another assay the target is GPR55 E3.29L (Homo sapiens, UniProt Q9Y2T6, E98L). Nature of the assay: SRE luciferase assay, E3.29L mutant. The note with it: E3.29L. The method in brief: as §1
Chain of GPR55 E3.29L (Q9Y2T6 whole entry E98L): as the sequence (Q9Y2T6 whole entry F239A) above, with E98L, A239F counted along it
The target in the next assay is GPR55 Q7.36N (Homo sapiens, UniProt Q9Y2T6, Q271N). Nature of the assay: SRE luciferase assay, Q7.36N mutant. The settings on record: Q7.36N. An outline of the steps:
as §1

The next assay addresses GPR55 C(260)A (Homo sapiens, UniProt Q9Y2T6, C260A). Nature of the assay: SRE luciferase assay, C. The settings on record: C(260)A. The method in brief:
as §1

A further assay concerns the target GPR55 Y3.32F (Homo sapiens, UniProt Q9Y2T6, Y101F). Nature of the assay: SRE luciferase assay, Y3.32F mutant. The settings on record: Y3.32F. The method in brief:
as §1

Another assay has as its target GPR55 K2.60A (Homo sapiens, UniProt Q9Y2T6, K80A). As to the kind of experiment: SRE luciferase assay, K2.60A mutant. The method in brief: as §1
The target of a further assay is GPR55 Y3.32L (Homo sapiens, UniProt Q9Y2T6, Y101L). Nature of the assay: SRE luciferase assay, Y3.32L mutant. The settings on record: Y3.32L. The method in brief:
as §1

The next assay deals with GPR55 F6.55L (Homo sapiens, UniProt Q9Y2T6, F246L). Nature of the assay: SRE luciferase assay, F6.55L mutant. The note with it: F6.55L. An outline of the steps:
as §1

Another assay deals with GPR55 Q6.58M (Homo sapiens, UniProt Q9Y2T6, Q249M). Nature of the assay: SRE luciferase assay, Q6.58M mutant. The settings on record: Q6.58M. An outline of the steps: as §1
Chain of GPR55 Q6.58M (Q9Y2T6 whole entry Q249M): as the sequence (Q9Y2T6 whole entry F239A) above, with A239F, Q249M counted along it
The next assay addresses GPR55 E3.29A (Homo sapiens, UniProt Q9Y2T6, E98A). As to the kind of experiment: SRE luciferase assay, E3.29A mutant. The settings on record: E3.29A. The method in brief:
as §1

A further assay addresses GPR55 M3.36A (Homo sapiens, UniProt Q9Y2T6, M105A). Nature of the assay: SRE luciferase assay, M3.36A mutant. The settings on record: M3.36A. The method in brief:
as §1

In the next assay the target is GPR55 H(170)F (Homo sapiens, UniProt Q9Y2T6, H170F). As to the kind of experiment: SRE luciferase assay, H. The settings on record: H(170)F. The method in brief:
as §1

The target in a further assay is GPR55 Q7.36A (Homo sapiens, UniProt Q9Y2T6, Q271A). As to the kind of experiment: SRE luciferase assay, Q7.36A mutant. The settings on record: Q7.36A. The method in brief:
as §1

A further assay has as its target GPR55 C(10)A (Homo sapiens, UniProt Q9Y2T6, C10A). As to the kind of experiment: SRE luciferase assay, C. The note with it: C(10)A. The method in brief: as §1

Chain of GPR55 Y3.32F (Q9Y2T6 whole entry Y101F): as the sequence (Q9Y2T6 whole entry F239A) above, with Y101F, A239F counted along it
Chain of GPR55 H(170)F (Q9Y2T6 whole entry H170F): as the sequence (Q9Y2T6 whole entry F239A) above, with H170F, A239F counted along it
Chain of GPR55 K2.60A (Q9Y2T6 whole entry K80A): as the sequence (Q9Y2T6 whole entry F239A) above, with K80A, A239F counted along it
Chain of GPR55 Y3.32L (Q9Y2T6 whole entry Y101L): as the sequence (Q9Y2T6 whole entry F239A) above, with Y101L, A239F counted along it
Chain of GPR55 M3.36A (Q9Y2T6 whole entry M105A): as the sequence (Q9Y2T6 whole entry F239A) above, with M105A, A239F counted along it
Chain of GPR55 E3.29A (Q9Y2T6 whole entry E98A): as the sequence (Q9Y2T6 whole entry F239A) above, with E98A, A239F counted along it
Chain of GPR55 C(10)A (Q9Y2T6 whole entry C10A): as the sequence (Q9Y2T6 whole entry F239A) above, with C10A, A239F counted along it
Chain of GPR55 Q7.36N (Q9Y2T6 whole entry Q271N): as the sequence (Q9Y2T6 whole entry F239A) above, with A239F, Q271N counted along it
Chain of GPR55 C(260)A (Q9Y2T6 whole entry C260A): as the sequence (Q9Y2T6 whole entry F239A) above, with A239F, C260A counted along it
Chain of GPR55 F6.55L (Q9Y2T6 whole entry F246L): as the sequence (Q9Y2T6 whole entry F239A) above, with A239F, F246L counted along it
Chain of GPR55 Q7.36A (Q9Y2T6 whole entry Q271A): as the sequence (Q9Y2T6 whole entry F239A) above, with A239F, Q271A counted along it

As for l-α-lysophosphatidylinositol [LPI], the “SRE response compared with WT (in words)” value was “right shifted curves; also recorded: reduces LPI's ability to signal” at GPR55 F6.48A; “little to no effect” at GPR55 F6.55A; “slight response at high concentrations of LPI” at GPR55 E3.29L; “little to no effect” at GPR55 Q7.36N; “right shifted curves” on GPR55 C(260)A; “right shifted curves; also recorded: reduced signaling” at GPR55 Y3.32F. Further, the “SRE response compared with WT (in words)” value on GPR55 K2.60A was “did not show any LPI-induced responses; also recorded: loss of function”; on GPR55 Y3.32L it was “right shifted curves; also recorded: reduced signaling”; at GPR55 F6.55L, “little to no effect”; on GPR55 Q6.58M it was “little to no effect; also recorded: essentially no effect”; on GPR55 E3.29A it was “slight response at high concentrations of LPI; also recorded: loss of function”; on GPR55 M3.36A it was “right shifted curves; also recorded: reduces LPI's ability to signal”. The “SRE response compared with WT (in words)” value at GPR55 H(170)F is “right shifted curves; also recorded: reduced signaling”; at GPR55 Q7.36A it was “little to no effect”; at GPR55 C(10)A, “right shifted curves”.

(Values after publication PMC5338039 (Biochemistry, 2017).)
